In ChEMBL document CHEMBL1138178, “Identification of novel parasitic cysteine protease inhibitors by use of virtual screening. 2. The available chemical directory” (J Med Chem, 2006) one finds IC50 and IC90 data, which are given here for 21 compounds.

The subject of assay [1] is Plasmodium falciparum. Briefly: Antimalarial activity against Plasmodium falciparum W2 up to 20 uM. Type of assay: functional, organism-based. Summed up:
(§1)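 Sorbitol-synchronized chloroquine-resistant W2 P. falciparum at 1% parasitemia, 2% hematocrit, RPMI-1640 with 10% human serum, 3% O2/6% CO2/91% N2; compounds from DMSO (max 0.1%) for 48 h; fixed in 1% formaldehyde 48 h, stained with 1 nM YOYO-1 in 0.1% Triton X-100; parasitemia by flow cytometry; IC50 from percent control parasitemia versus concentration.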

Assay [2] concerns Vero. The experiment in a line: Cytotoxicity against Vero cells up to 50 uM. Type of assay: functional, cell-based, Chlorocebus sabaeus. Summed up:
(§2)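 VERO monkey kidney fibroblast cells tested simultaneously with antileishmanial screen; cytotoxicity read by neutral red assay; IC50 computed from growth inhibition curve.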

Another assay deals with Leishmania donovani. The experiment in a line: Antileishmanial activity against Leishmania donovani promastigotes. Format: functional, organism-based.
The next assay concerns the target T1, Cysteine protease (Leishmania donovani, UniProt Q95WR6).
T1 sequence (Q95WR6 whole entry): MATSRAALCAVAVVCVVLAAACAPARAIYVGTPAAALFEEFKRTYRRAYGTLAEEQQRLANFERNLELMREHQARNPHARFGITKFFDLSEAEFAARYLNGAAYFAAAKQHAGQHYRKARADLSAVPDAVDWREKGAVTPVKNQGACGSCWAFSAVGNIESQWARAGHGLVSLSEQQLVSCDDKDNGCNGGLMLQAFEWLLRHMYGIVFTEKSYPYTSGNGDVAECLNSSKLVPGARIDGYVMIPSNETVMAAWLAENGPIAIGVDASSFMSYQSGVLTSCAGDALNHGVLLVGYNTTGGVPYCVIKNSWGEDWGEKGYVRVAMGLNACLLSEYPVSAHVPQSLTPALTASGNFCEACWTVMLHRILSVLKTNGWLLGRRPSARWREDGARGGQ
Briefly: Inhibition of Leishmania donovani cysteine protease. The method in brief:
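Major cysteine protease purified from L. donovani promastigotes on Con A Sepharose; buffer 100 mM sodium acetate pH 5.5, 10 mM DTT, 0.1% Triton X-100, 1 mM EDTA; enzyme preincubated with compounds (DMSO stock) 10 min at 37 °C; Z-Phe-Arg-AMC at 10 µM final; 30 min at 37 °C; released AMC read fluorometrically.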

The subject of assay [3] is Plasmodium falciparum. Briefly: Antimalarial activity against Plasmodium falciparum W2. Format: functional, organism-based. Summed up: as §1
For assay [4], the system named is Vero. Briefly: Cytotoxicity against Vero cells. Format: functional, cell-based. Particulars: Chlorocebus sabaeus; call rule not given here. The method in brief:
as §2

Setting [5] is: Leishmania donovani, read-out: IC50.

Where a SMILES comes first, the peptide text is derived from it. The star is where a group is joined. Cbz = O=C(OCc1ccccc1)*; OBn = c1ccc(CO*)cc1

What is called IC50 is the concentration needed to halve the response being measured. In general, IC90 refers to the point of the concentration-response curve where the effect stands at 90%. A higher IC90 goes with weaker potency.

As for `COc1ccc(-c2ccnc(SCC(=O)NCCSCc3ccco3)n2)cc1`, the figures for the IC50 result in the assay on Plasmodium falciparum [1], in the assay with Vero [2] and in the assay with Leishmania donovani (setting [5]) were “Not Active”, “Non-toxic” and 79.4 µM, respectively.
Compound `CC(=O)N[C@@H](CC(C)C)C(=O)N[C@@H](CC(C)C)C(=O)N[C@H](C=O)CCCNC(=N)N` [LEUPEPTIN] came in with an IC50 at Cysteine protease of 0.01 µM.
Turning to `COC(=O)c1sccc1NC(=O)CSCc1ccc(Cl)cc1`, the IC50 result was “Not Active” in the assay on Plasmodium falciparum [1], “Non-toxic” in the assay on Vero [2] and 45 µM in the assay on Leishmania donovani (setting [5]).
For the compound `Cc1nc(NCCCn2ccnc2)cc(-c2cncc(-c3ccc(F)cc3)c2)n1`, the IC50 in the assay with Plasmodium falciparum [3] stood at 2.6 µM; in the assay on Leishmania donovani (setting [5]), 41.2 µM; with Vero [4], 41.2 µM. In the assay with Leishmania donovani (Leishmania donovani), this compound returned an IC90 of 85 µM.
`Cn1c(CSCC(=O)Nc2ccccc2)nnc1SCC(=O)Nc1cccc(Cl)c1`: the IC50 result in the assay on Vero [2] was “Non-toxic”; in the assay on Plasmodium falciparum [3] it was 16.6 µM; in the assay with Leishmania donovani, “Not Active”.
The like results for `O=C(COCC(=O)N/N=C/CCc1ccccc1)N/N=C/CCc1ccccc1` were, in that order, “Non-toxic”, 3.9 µM and “Not Active”.
For `c1ccc(-c2nc(NCCCn3ccnc3)cc(-c3ccncc3)n2)cc1`, the figures for the IC50 result in the assay on Vero [2], in the assay on Plasmodium falciparum [3] and in the assay on Leishmania donovani (setting [5]) were “Non-toxic”, 0.13 µM and 50.5 µM, respectively. In the assay with Leishmania donovani (Leishmania donovani), this compound gave an IC90 of 98.2 µM.
`O=S(=O)(NCCSCc1ccco1)c1cc(S(=O)(=O)c2ccccc2)cs1`: the IC50 result in the assay on Plasmodium falciparum [1] is “Not Active”; in the assay with Vero [2], “Non-toxic”; in the assay with Leishmania donovani (setting [5]) it was 54.1 µM.
For the compound `Brc1cncc(-c2cc(NCCCn3ccnc3)nc(-c3ccccc3)n2)c1`, the IC50 was found to be 0.44 µM in the assay with Plasmodium falciparum [3], 7.8 µM with Leishmania donovani (setting [5]) and 32.2 µM with Vero [4]. This compound displayed a 90% effect concentration (IC90) with Leishmania donovani (Leishmania donovani) of 15.4 µM.
In turn, `O=C(CNC(=O)OCc1ccccc1)N[C@@H](Cc1ccccc1)C(=O)OCc1ccccc1` (Cbz-Gly-Phe-OBn) returned an IC50 against Cysteine protease of 31.4 µM.
On to `c1ccc(-c2nc(NCCCn3ccnc3)cc(-c3cccnc3)n2)cc1`, for which the results for the IC50 in the assay with Plasmodium falciparum [3], with Leishmania donovani (setting [5]) and with Vero [4] were 0.94 µM, 12.6 µM and 40.7 µM, respectively. The compound also showed an IC90 in the assay on Leishmania donovani (Leishmania donovani) of 56.1 µM.
With `CSc1cc(CSc2ccc(Cl)cc2)nc(-c2ccccn2)n1`, the IC50 entry in the assay with Vero [2] is “Non-toxic”; in the assay on Plasmodium falciparum [3], 20 µM; in the assay on Leishmania donovani (setting [5]) it was 50 µM. Moreover, in the assay on Leishmania donovani (Leishmania donovani), it took 106 µM to reach the 90% level (IC90).
Take `COc1ccc(-c2cncc(-c3cc(NCc4ccco4)nc(C)n3)c2)cc1`: the IC50 entry in the assay on Vero [2] is “Non-toxic”; in the assay on Plasmodium falciparum [3], 11.5 µM; with Leishmania donovani, “Not Active”.
Regarding `O=C(N[C@@H](COCc1ccccc1)C(=O)ON1C(=O)CCC1=O)OCc1ccccc1`, half-maximal inhibition against Cysteine protease (IC50) was put at 23.5 µM.
Consider `O=S(=O)(c1ccc2c(c1)C(=NO)c1cc(S(=O)(=O)N3CCOCC3)ccc1-2)N1CCOCC1`, for which the IC50 entry in the assay with Vero [2] was “Non-toxic”; with Plasmodium falciparum [3] it was 6 µM; in the assay on Leishmania donovani (setting [5]) it was 52.7 µM. Further, the IC90 with Leishmania donovani (Leishmania donovani) came to 81 µM.
For `C[C@@H](C(=O)NCCS(=O)(=O)c1ccc(Br)cc1)S(=O)(=O)c1ccccc1`, the IC50 with Plasmodium falciparum [3] is 9.5 µM; in the assay with Leishmania donovani, “Not Active”; with Vero [4], 48.4 µM.
`Cn1c(CSCC(=O)Nc2ccccc2)nnc1SCC(=O)Nc1ccccc1`: the IC50 result with Vero [2] was “Non-toxic”; in the assay with Plasmodium falciparum [3], 20 µM; with Leishmania donovani it was “Not Active”.
As to `CCOC(=O)C1CCN(S(=O)(=O)c2ccc(CNC(=O)c3ccccc3)s2)CC1`, the IC50 entry in the assay with Plasmodium falciparum [1] was “Not Active”; in the assay on Vero [2], “Non-toxic”; with Leishmania donovani (setting [5]), 50.4 µM.
At Cysteine protease, `O=C(CSc1nc2ccccc2o1)NCCSCc1ccco1` had an IC50 of 43 µM.
For the compound `O=C(CS(=O)(=O)c1ccc(Cl)cc1)NCCS(=O)(=O)c1ccccc1`, the IC50 at Cysteine protease stood at 24.9 µM.
On to `Cn1c(CSc2ccnc3cc(Cl)ccc23)nnc1SCC(=O)N1CCOCC1`, for which the IC50 result in the assay with Vero [2] is “Non-toxic”; with Plasmodium falciparum [3], 20 µM; with Leishmania donovani it was “Not Active”.
